Test results as given in ChEMBL document CHEMBL1135605, “Preparation and characterization of platinum(II) and (IV) complexes of 1,3-diaminepropane and 1,4-diaminebutane: circumvention of cisplatin resistance and DNA interstrand cross-link formation in CH1cisR ovarian tumor cells” (J Med Chem, 2002).

Key:
A2780 [1] = assay: Compound was evaluated against human Ovarian carcinoma cell line A2780cisR; format: functional, cell-based
Outline: (§1)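 MTT cell survival assay. Compounds dissolved in 10 mM NaClO4 in distilled water, with 1 mg/mL stocks freshly prepared. Final concentrations 0–200 μM added to the cultures. Survival read 24 h later by absorbance at 520 nm. IC50 (concentration giving 50% cell killing) taken from % survival vs concentration curves. Run in quadruplicate.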

A2780 [2] = assay: Compound was evaluated against human Ovarian carcinoma cell line A2780; format: functional, cell-based; outline: as §1
CH1 [3] = assay: Compound was evaluated against human Ovarian carcinoma cell line CH1; format: functional, cell-based; outline: as §1
PAM212 [4] = assay: Compound was evaluated against normal Pam 212 cell line; format: functional, cell-based, Mus musculus; outline: as §1
PAM212 [5] = assay: Compound was evaluated against transformed murine keratinocytes Pam 212-ras cell line; format: functional, cell-based, Mus musculus; outline: as §1
CH1 [6] = assay: Compound was evaluated against human Ovarian carcinoma cell line CH1cisR; format: functional, cell-based; outline: as §1

Substance | IC50 (A2780 [1]) [µM] | IC50 (A2780 [2]) [µM] | IC50 (CH1 [3]) [µM] | IC50 (PAM212 [4]) [µM] | IC50 (PAM212 [5]) [µM] | IC50 (CH1 [6]) [µM]
Cis-[Pt(1,3-diaminepropane)2(O-Glutarate)2] | > 200 | > 200 | > 200 | > 200 | > 200 | > 200
Cis-[Pt(1,3-diaminebutane)2] 1,1-cyclobutanedicarboxylate | > 200 | > 200 | > 200 | > 200 | > 200 | > 200
Cis-[Pt(1,3-diaminebutane)2(OH)2] 1,1-cyclobutanedicarboxylate | > 200 | > 200 | > 200 | > 200 | > 200 | > 200
CARBOPLATIN | 178 | 18 | 52 | > 200 | > 200 | 185
Cis-[Pt(1,3-diaminepropane)2(O-Succinate)2] | > 200 | > 200 | > 200 | > 200 | > 200 | > 200
Cis-[Pt(1,3-diaminepropane)2(O-Maleate)2] | > 200 | > 200 | > 200 | > 200 | > 200 | > 200
Cis-[Pt(1,3-diaminepropane)2] 1,1-cyclobutanedicarboxylate | > 200 | > 200 | > 200 | > 200 | > 200 | > 200
Cis-[Pt(1,3-diaminepropane) 1,1-cyclobutanedicarboxylate] | 1 | 0.3 | 4.5 | 85 | 64 | 8
Cis-[Pt(1,3-diaminepropane)2(OH)2] 1,1-cyclobutanedicarboxylate | > 200 | > 200 | > 200 | > 200 | > 200 | > 200
CISPLATIN | 36 | 2 | 6 | 44 | 72 | 25
Cis-[Pt(1,3-diaminebutane) 1,1-cyclobutanedicarboxylate] | 0.74 | 0.32 | 3.3 | 100 | 42 | 6
Cis-[Pt(1,3-diaminebutane)2(O-Succinate)2] | > 200 | > 200 | > 200 | > 200 | > 200 | > 200
